Measured values from the RNAGym collection of RNA variant scans (doi:10.1126/science.aae0568).
Variants at the floor of the assay were thinned out.

B1: tRNA (parent)
chain: GUUCCGUUGGCGUAAUGGUAACGCGUCUCCCUCCUAAGGAGAAGACUGCGGGUUCGAGUCCCGUACGGAACG

Variants of: B1
Experiment: yeast fitness relative to wild type (ratio to wild type); higher = fitter; tRNA-Arg(CCU), competitive growth, 37 C, YPD
In short: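 For this measurement, the tRNA-Arg(CCU) gene was varied by chemical synthesis at a 3% per-site mutation rate across 69 sites, and each variant was placed at the native genomic locus in Saccharomyces cerevisiae. The pooled strains went through a 24-hour competition in YPD at 37°C in six parallel replicates, with amplicons from start and end populations read by 100-nucleotide paired-end sequencing. Darwinian fitness relative to wild type followed from the change in each genotype's frequency. Genotypes needed ≥ 100 starting reads, and estimates < 0.5 were set to 0.5.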

Going from GUUCCGUUGGCGUAUUGGUGACGCGUUUCACUCCUAAGGAGAAGACUGCGGGUUCGAGUCCCGUACGGAACG [A15U A20G C27U C30A] to GUUCCGUUGGCGUAUUGGUAACGCGUCUCCCUCCUACGGAGAUGACUGCGGGUUCGAGUCCCGUACGGAACG [A15U A37C A43U], the yeast fitness rises from at most 0.5 to 0.514.

Compared with GUUCCGUUGGCGUAGUGGUAACGCGUCUCCCUCCUAAGGAGAAGACUGCGGGUCCGAGUCCCGUACGGAACG [A15G U54C], GUUCCGUUGGCGUAGUGGUAACGCGUCUCCCUCCUAAGGAGAAGACUGCGGGUACGAGUCCCGUACGGAACG [A15G U54A] is lower in yeast fitness: 0.905 for the first, 0.648 for the second.

Going from GUUCCGUUGGCGUAGUGGUAACGCGUCUCCCUCCUAAGGAGAAGACUGCGGGUGCGAGUCCCGUACGGAACG [A15G U54G] to GUUCCGUUGGCGUAUUGGUUACGCGUCUCCCUCCUAAGGAGAAGACUGCGGGUUCCAGUCCCGUACGGAACG [A15U A20U G56C], the yeast fitness falls from 0.612 to at most 0.5.

GUUCCGUUGGCGUAUUGGUGACGCGUCUCCCUCCUAAGGAGAAGACUGCGGCUUCGAGUCCCGUUCCGAACG [A15U A20G G52C A65U G67C] and GUUCCGUUGGCGUAUUGGUAACGCGUCUCCCUCCUAAGGUGAAGACUGCGGAUUCGAGUCCCGUACGGAACG [A15U A40U G52A] cannot be ordered by yeast fitness: at most 0.5 for the first, at most 0.5 for the second.

Compared with GUUCCGUUGGCGUAGUGGUAACGCGUCUCCCUCCUAAGGAGAAGACCGCGGGUUCGAGUCCCGUACGGCACG [A15G U47C A69C], GUUCCGUUGGCGUAUUGGUAGCGCGUCUCCGUCCUAAGGAGAAGACUGAGGGUUCGAGUCCCGUACGGAACG [A15U A21G C31G C49A] is lower in yeast fitness: 0.754 for the first, at most 0.5 for the second.

First: GUUCCGUUGGCGUAGUGGUAACGCGUCCCUCUCCUAAGGAGAAGACUGCGGGUUCGAGUCCCGUACGGUACG [A15G U28C C30U A69U]
Second: GUUCCGUUGGCGUAUUGGUAACGCGUCUCCCUCCUAAGGUGAAGACUGCGGGUUCGAGUCCCGUACGGAACG [A15U A40U]
The yeast fitness of the first is lower: 0.633 for the first, 0.637 for the second.

Going from GUUCCGUUGGCGUAUUGGUAGCGCCUCUCCCUACUAUGGAGAAGACUGCGGGUUCGAGUCCCGUACGGAACG [A15U A21G G25C C33A A37U] to GUUCCGUUGGCGUAGUGGUAACGCGGCUCCCUCCUAAGGAGAAGACUGCGGGUUCGAGUCCCGUACGGAACG [A15G U26G], the yeast fitness rises from 0.554 to 0.703.

GUUCCGUUGGCGUAGUGGUAACGCGUCUCCCUCCAAAGGAGAAGACUGCGGGUUCGGUUCCGGUACGGAACG [A15G U35A A57G G58U C62G] and GUUCCGUUGGCGUAUUGGUAACGCGUCUCCCUCCUAGGGAGAAGACUGCGGGUUCGAGUCCCGUCCGGAACG [A15U A37G A65C] cannot be ordered by yeast fitness: at most 0.5 for the first, at most 0.5 for the second.

GUUCCGUUGGCGUAUUGGUAACGCGUCUCCCUCCUGAGGAGAAGACUGCGCGUUGGAGUCCCGUACGGAACG [A15U A36G G51C C55G] and GUUCCGUUGGCGUAUUGGUCACACGUCUCUCUCCUAAGGAGAAGACUGCGGGUUCGAGUCCCGUACGGAACG [A15U A20C G23A C30U] cannot be ordered by yeast fitness: at most 0.5 for the first, at most 0.5 for the second.

Compared with GUUCCGUUGGCGUAGUGGUAACGCGUCUCCCGCCUAAGGAGACGACUGCGGGUUCGAGUCCCGUACGGAACG [A15G U32G A43C], GUUCCGUUGGCGUAGUGGUAACGCGUCUCCCUCCUAAGGAGAAGACUGCGGGUUCGAGUCCCGCACGGAACG [A15G U64C] is higher in yeast fitness: at most 0.5 for the first, 0.976 for the second.

GUUCCGUUGGCGUAUUGGUCACGCGUCUCCCUCCUAAGGAGAAGACUACGGGUUCGAGUCCCGUACGGCACG [A15U A20C G48A A69C] and GUUCCGUUGGCGUAUUGGUGACGCGUCACCCUGCUAAGGAGAAGACUGCGGGUUCGAGUCCCGUACGGAACG [A15U A20G U28A C33G] cannot be ordered by yeast fitness: at most 0.5 for the first, at most 0.5 for the second.

GUUCCGUUGGCGUAUUGGUGACGCGUUUCCCUCCUAAGGAGAAGACUGCGGGUUCGAGUCCCGUAAGGAACG [A15U A20G C27U C66A] and GUUCCGUUGGCGUAGUGGUAACGCGGCUCCCUCCUAAGGACACGACUGCGGGUUCGAGUCCCGUAAGGAACG [A15G U26G G41C A43C C66A] cannot be ordered by yeast fitness: at most 0.5 for the first, at most 0.5 for the second.

First: GUUCCGUUGGCGUAGUGGUAACGCGUCUCCCUCCGAAGGAGAAGUCUGCGGGUUCGAGUCCCGUACGGAACG [A15G U35G A45U]
Second: GUUCCGUUGGCGUAUUGGUAACGCGUCUCCCUCCUAAGGUGAAGACUGCGGGUUCGAGUCUCGUACGGAGCG [A15U A40U C61U A70G]
The yeast fitness of the first is lower: at most 0.5 for the first, 0.718 for the second.

First: GUUCCGUUGGCGUAUUGGUCACGCGUCUCCCUCCUAAGGAGAAGACUGCGGGUUCGAGUCCCGUACUGAACG [A15U A20C G67U]
Second: GUUCCGUUGGCGUAUUGGUAACGCGUCUCCCUCCUCAGGAGAAGACUCCGGGUUCGAGACCCGUAUGGAACG [A15U A36C G48C U59A C66U]
The yeast fitness of the first is higher: 0.605 for the first, at most 0.5 for the second.

GUUCCGUUGGCGUAGUGGUAACGCGGCUCUCUCCUACGCAGAAGACUGCGGGUUCGAGUCGCGUACGGGACG [A15G U26G C30U A37C G39C C61G A69G] and GUUCCGUUGGCGUAGUGGUAACGCGUCUCCCACCUAAGGAGAAGACUGCGGCUUCGAGUCCCGUACGAAACG [A15G U32A G52C G68A] cannot be ordered by yeast fitness: at most 0.5 for the first, at most 0.5 for the second.

Compared with GUUCCGUUGGCGUAGUGGUAACGCGUCUCCCUCCUAAGGAGAAGACUGCGGGCUCGAGUCGCGUACGGAACG [A15G U53C C61G], GUUCCGUUGGCGUAUUGGUAGCGCGUCUCCCUCCUAAGGAGAAGACUGUGGGUUCGAGUCCCGUACGGAACG [A15U A21G C49U] is higher in yeast fitness: at most 0.5 for the first, 0.556 for the second.

GUUCCGUUGGCGUAGUGGUAACGCGUCUCCCUCCAAAGGAGAAGACUGCGGGUUCGAGUCCACUACGGAACG [A15G U35A C62A G63C] and GUUCCGUUGGCGUAUUGGUACCGCGUCUCCCUCCUAAGGAGAAGACUGAGGGUUCGAGUCCCGUACGGAACG [A15U A21C C49A] cannot be ordered by yeast fitness: at most 0.5 for the first, at most 0.5 for the second.

Compared with GUUCCGUUGGCGUAUUGGUAACGCGUCUCCCUCCUUAGGUGAAGACUGCGGGUUCGAGUCCCGUACGCAACG [A15U A36U A40U G68C], GUUCCGUUGGCGUAGUGGUAACGCGUCACCCUCGUAAGGAGAAGAAUGCGGGUUCGAGUCCCGUACGGAACG [A15G U28A C34G C46A] is lower in yeast fitness: 0.643 for the first, 0.501 for the second.

Compared with GUUCCGUUGGCGUAGUGGUAACGCGUCUCCCUCCUAAGGAGAAGACUGCGGGUACGAGUCUCGUACGGAACG [A15G U54A C61U], GUUCCGUUGGCGUAGUGGUAACGCGUCUCCCACCUAAAGAGAAGACUGCGGGUUCGAGUCCCGUACGGUACG [A15G U32A G38A A69U] is lower in yeast fitness: 0.57 for the first, at most 0.5 for the second.
